Pf Dd2 growth: inhibitors of Plasmodium falciparum Dd2 growth | P. falciparum Dd2 growth, SYBR Green, 72 h; stronger effect = lower value | activity change, % at 10 µM | 2.3% of 94,000 active; in the data active means activity change below about -80%; inconclusive means no clear call, values can overlap the other calls
IDH1 R132H inh: blocks human IDH1 R132H reductase activity; O75874; diaphorase/resazurin fluorescence, 60 min; inhibition, % at 10 µM; 0.18% of 70,000 active; in the data active means inhibition above about 34%; inconclusive means no clear call, values can overlap the other calls; inactive means below about 11%;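 further: 0% = DMSO and 100% = no enzyme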
Target sequence (O75874 whole entry R132H): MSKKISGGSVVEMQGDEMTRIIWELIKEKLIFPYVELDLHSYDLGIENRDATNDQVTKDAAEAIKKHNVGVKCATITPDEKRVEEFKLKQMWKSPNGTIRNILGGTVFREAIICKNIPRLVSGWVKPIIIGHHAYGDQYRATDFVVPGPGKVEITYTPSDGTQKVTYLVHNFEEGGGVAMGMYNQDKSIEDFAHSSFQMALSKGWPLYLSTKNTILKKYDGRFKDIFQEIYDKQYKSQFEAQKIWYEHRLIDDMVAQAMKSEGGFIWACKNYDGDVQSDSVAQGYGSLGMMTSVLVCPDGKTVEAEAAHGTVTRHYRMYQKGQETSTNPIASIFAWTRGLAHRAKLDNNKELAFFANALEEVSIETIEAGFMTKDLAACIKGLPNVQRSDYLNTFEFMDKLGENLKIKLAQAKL
T cruzi growth-1: T. cruzi proliferation inhibition; 5.9% of 77,000 active; AID 624255; T. cruzi beta-gal in NIH3T3, GalScreen luminescence, 90 h; inhibition, % at 8.34 µM;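 active means mean inhibition above about 93%, with at least 55% of replicates each passing it, limit read from the data, passing the limit was not always enough; inconclusive means only one of those two conditions holds; inactive means neither condition holds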
GASC1 inh: KDM4C (human) demethylase inhibition; GST-KDM4C 2-372, H3K9me3 peptide, LANCE TR-FRET; Q9H3R0; 0.15% of 96,000 active; inhibition, % at 12.5 µM;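 active means mean replicate inhibition above about 25%, with at least 55% of replicates also reaching it, limit read from the data, passing the limit was not always enough; inconclusive means only one of those two conditions met; inactive means neither condition met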
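reagent = H3K9me3 peptide substrate, Fe(II), 2-oxoglutarate | system = GST-tagged GASC-1 (JMJD2C) catalytic fragment, aa 2-372 | amount = enzyme final amount 10 nM | read-out = Fall in 671/618 emission ratio as inhibition | medium = HEPES buffer, pH 7.5, plus ascorbate | schedule = 30 min reaction, 60 min detection, RT | measured by = LANCE TR-FRET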
T cruzi growth-2: blocks T. cruzi growth in NIH3T3 host cells | shares compounds with T cruzi growth-1 | T. cruzi beta-gal in NIH3T3, GalScreen luminescence, 90 h | inhibition, % at 8.35 µM | 72% of 5,600 active | AID 651739;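 active means mean replicate inhibition above about 95% and at least 55% of replicates individually reaching it, limit read from the data; inconclusive means only one of the two criteria is met; inactive means neither criterion is met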
T cruzi growth-3: Trypanosoma cruzi proliferation inhibition; shares compounds with T cruzi growth-1; inhibition, % at 2.09 µM; 21% of 5,600 active; T. cruzi beta-gal in NIH3T3, GalScreen luminescence, 90 h; AID 651740;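 active means mean inhibition above about 95%, with at least 55% of replicates also reaching it, limit read from the data; inconclusive means meets just one of the two conditions; inactive means meets neither condition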;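 further: plate controls were neutral control median for no effect and positive control median for full effect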
3T3 cytotox: kills mouse NIH/3T3 fibroblasts; shares compounds with T cruzi growth-1; NIH/3T3 viability, CellTiter-Glo ATP luminescence, 90 h; cytotoxicity (signal decrease), % at 8.35 µM; 14% of 5,600 active; AID 651742;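 active means mean signal decrease across replicates above about 35% based on untreated-well scatter, with enough replicates individually passing, limit read from the data; inconclusive means no rule stated though some were filed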;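 further: 0% = median of neutral control wells and 100% = median of positive control wells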
NIH3T3 tox 2: NIH/3T3 (mouse) viability loss | inhibition, % at 24.9 µM | 56% of 5,600 active | NIH/3T3 viability, CellTiter-Glo ATP luminescence, 90 h | shares compounds with T cruzi growth-1;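 active means mean loss of cell viability signal at or above a set limit, and enough replicates individually reaching it; inconclusive means meets only the mean limit or only the replicate share; inactive means meets neither condition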;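 further: 0% = median of neutral control wells and 100% = median of positive control wells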
The depositor's hits bear a star; u = inconclusive; x = not tested or not shown. Compounds with a hit are over-represented: about 5.8% of the library has one in this group of screens.

SMILES | Pf Dd2 growth | IDH1 R132H inh | T cruzi growth-1 | GASC1 inh | T cruzi growth-2 | T cruzi growth-3 | 3T3 cytotox | NIH3T3 tox 2
C/C=C/c1cnc2c(c1)C(=O)N([C@H](C)CO)C[C@H](C)[C@H](CN(C)C(=O)C1CCOCC1)O2 | 52 | 0 | 41 | -1 | x | x | x | x
CCCC#Cc1ccc2c(c1)O[C@H](CN(C)S(=O)(=O)c1cccc(F)c1)[C@H](C)CN([C@H](C)CO)S2(=O)=O | -49 | 0 | 122* | 1 | 103* | 108* | 16 | 75*
COc1ccc(S(=O)(=O)N[C@@H]2C=C[C@@H](CC(=O)N3CCC(Cc4ccccc4)CC3)O[C@H]2CO)cc1 | -37 | 0 | u | -1 | 65 | -7 | -7 | 32*
O=C(C[C@@H]1C[C@H]2c3cc(NC(=O)C4CCOCC4)ccc3O[C@H]2[C@@H](CO)O1)NCc1ccccn1 | -10 | 0 | 34 | -1 | x | x | x | x
CCCC#Cc1ccc2c(c1)O[C@H](CN(C)C(=O)C1CCC1)[C@@H](C)CN([C@H](C)CO)S2(=O)=O | -41 | 0 | u | 2 | u | 42 | -11 | 4
C[C@H]1CN([C@@H](C)CO)C(=O)c2cccc(NC(=O)CCCCCC(=O)Nc3ccccc3N)c2O[C@@H]1CN(C)S(=O)(=O)c1ccc(Cl)cc1 | u | 1 | 106* | -3 | 105* | 69 | 31 | 21
C[C@@H]1CCCCO[C@@H](CN(C)Cc2ccc(C(F)(F)F)cc2)[C@@H](C)CN([C@@H](C)CO)C(=O)c2cc(NC(=O)c3ccncc3)ccc2O1 | -6 | 1 | 36 | -2 | x | x | x | x
O=C(C1CCCC1)N1CC(=O)N2[C@H](CO)[C@@H](c3ccc(C#Cc4cccc(F)c4)cc3)[C@H]2C1 | -49 | x | x | 0 | x | x | x | x
Cc1ccc(-c2ccc([C@H]3[C@H](CO)N4C(=O)CN(C(=O)c5ccncc5)C[C@@H]34)cc2)cc1 | 13 | x | x | -1 | x | x | x | x
CO[C@@H]1CN(C)C(=O)c2ccc(NC(=O)c3ccccc3)cc2OC[C@H](C)N(C(C)=O)C[C@@H]1C | -26 | x | x | 2 | x | x | x | x
COc1ccc(NC(=O)Nc2ccc3c(c2)C(=O)N([C@H](C)CO)C[C@H](C)[C@H](CN(C)S(=O)(=O)c2ccc(OC)cc2)OCCCC[C@H](C)O3)cc1 | -45 | x | u | 1 | 104* | 51 | 3 | 14
CN1c2ccc(-c3ccccc3)cc2[C@@H]2[C@@H](CCN2C(=O)Cc2cccnc2)[C@@H]1CO | 0 | x | 106* | 0 | 109* | 71 | 2 | 1
COc1ccc(NC(=O)Nc2ccc3c(c2)C(=O)N([C@H](C)CO)C[C@@H](C)[C@H](CN(C)Cc2ccc(C(F)(F)F)cc2)O3)cc1 | 10 | -1 | -11 | 11 | x | x | x | x
C[C@@H]1CCCCO[C@@H](CN(C)Cc2ccc(C(F)(F)F)cc2)[C@H](C)CN([C@H](C)CO)C(=O)c2cc(NS(=O)(=O)c3cccs3)ccc2O1 | -65 | 1 | 114* | -1 | 98* | 114* | -10 | 104*
C[C@H](CO)N1C[C@H](C)[C@@H](CN(C)Cc2ccc(Oc3ccccc3)cc2)Oc2ccc(NC(=O)Nc3cccc4ccccc34)cc2C1=O | -51 | x | 117* | -1 | 99* | 78 | u | 24
COc1ccc(NC(=O)Nc2ccc3c(c2)C(=O)N([C@H](C)CO)C[C@@H](C)[C@H](CN(C)S(=O)(=O)c2cccs2)OCCCC[C@@H](C)O3)cc1 | -78 | x | 108* | -2 | 108* | 22 | 1 | -2
Cc1ccc(C(=O)c2oc3ccccc3c2NC(=O)c2cc3ccccc3oc2=O)cc1F | x | 0 | x | x | x | x | x | x
C[C@H]1CN([C@@H](C)CO)C(=O)Cc2cc(N(C)C)ccc2O[C@@H]1CN(C)Cc1ccc(C(F)(F)F)cc1 | 8 | 0 | 119* | -1 | 111* | 82 | -11 | 5
Cc1ccccc1S(=O)(=O)N1CC[C@@H]2[C@H](CO)N(C)c3ccc(Br)cc3[C@@H]21 | -5 | x | 131* | 0 | 107* | 37 | 11 | 72*
COc1ccc(S(=O)(=O)N(C)C[C@H]2OCCCC[C@H](C)Oc3ccc(NC(=O)Nc4ccccc4)cc3C(=O)N([C@H](C)CO)C[C@H]2C)cc1 | u | x | -12 | 4 | x | x | x | x
Cc1ccccc1-c1ccc([C@H]2[C@@H](CO)N3CCCCN(S(=O)(=O)c4cn(C)cn4)C[C@@H]23)cc1 | 21 | x | 115* | 1 | 3 | -25 | 1 | 32*
O=C(C[C@@H]1CC[C@@H]2[C@H](COC[C@@H](O)CN2C(=O)Nc2cccc(Cl)c2)O1)NCc1ccccc1F | -5 | x | 123* | -1 | 97* | 18 | -5 | 38*
COc1ccc(C#Cc2ccc3c(c2)O[C@@H](CN(C)S(=O)(=O)c2ccccc2F)[C@H](C)CN([C@H](C)CO)S3(=O)=O)cc1 | -78 | 0 | x | -4 | x | x | x | x
O=C1NC(=O)C(C(CC(=O)c2ccccc2)c2ccccc2Br)C(=O)N1 (stereo not given) | x | 0 | x | x | x | x | x | x
Cc1ccccc1S(=O)(=O)N1[C@H](C#N)[C@H](c2ccc(C#CC3CCCCC3)cc2)[C@@H]1CO | -44 | x | 84 | -2 | x | x | x | x
SMILES | Pf Dd2 growth | IDH1 R132H inh | T cruzi growth-1 | GASC1 inh | T cruzi growth-2 | T cruzi growth-3 | 3T3 cytotox | NIH3T3 tox 2
COC(=O)C[C@@H]1C[C@H]2c3cc(NC(=O)NC4CCCCC4)ccc3O[C@H]2[C@H](CO)O1 | 14 | 0 | -3 | 5 | x | x | x | x
COCC#Cc1ccc([C@H]2[C@H]3CN(C(=O)CN(C)C)CCCCN3[C@H]2CO)cc1 | 6 | x | 21 | 2 | x | x | x | x
C[C@@H]1CCCCO[C@@H](CN(C)Cc2ccc(C(F)(F)F)cc2)[C@H](C)CN([C@@H](C)CO)C(=O)c2cc(NC(=O)c3ccccc3)ccc2O1 | -58 | 0 | 73 | -3 | x | x | x | x
CN1c2ccc(-c3ccccc3F)cc2[C@@H]2[C@@H](CCN2S(=O)(=O)c2ccc(F)cc2)[C@@H]1CO | 2 | x | u | -1 | 96* | u | 45* | 46*
COc1cccc(S(=O)(=O)N2CCCCN3[C@H](CO)[C@@H](c4ccc(-c5cncnc5)cc4)[C@H]3C2)c1 | -2 | x | 54 | -1 | x | x | x | x
COc1ccc(S(=O)(=O)Nc2ccc3c(c2)C(=O)N([C@@H](C)CO)C[C@@H](C)[C@@H](CN(C)S(=O)(=O)c2ccc(OC)cc2)OCCCC[C@@H](C)O3)cc1 | -64 | 2 | 100* | 0 | 107* | 102* | -5 | 7
COc1ccccc1-c1ccc([C@@H]2[C@@H](C#N)N(C(=O)C3CC3)[C@H]2CO)cc1 | 8 | x | 104* | -2 | 42 | 41 | 6 | 21
O=C(Nc1cc(F)ccc1F)N1CCCCN2[C@H](C1)[C@H](c1ccc(-c3cncnc3)cc1)[C@@H]2CO | 23 | x | 103* | 0 | 6 | 9 | -22 | 4
CN1[C@H](C(=O)NC2CCCC2)[C@@H](CO)[C@@H]2Cn3c(ccc(/C=C/c4ccccc4)c3=O)[C@@H]21 | -16 | x | x | 2 | x | x | x | x
C[C@@H]1CN([C@@H](C)CO)C(=O)c2cc(C#Cc3cccc(F)c3)cnc2O[C@H]1CN(C)C(=O)c1ccccc1F | -77 | 1 | 110* | -1 | 109* | 47 | 21 | 25
